# Activity calls are given as the source filed them. The rule behind the calls is not given here.
# Target: E3 ubiquitin-protein ligase Mdm2 (Homo sapiens) (UniProt Q00987)
# Assay: Inhibition of wild type Mdm2 at 20 ug/mL after 2 hrs by cell-based luciferase assay
# Settings: not given
# Sequence of E3 ubiquitin-protein ligase Mdm2 (Homo sapiens) (Q00987 whole entry, looked up): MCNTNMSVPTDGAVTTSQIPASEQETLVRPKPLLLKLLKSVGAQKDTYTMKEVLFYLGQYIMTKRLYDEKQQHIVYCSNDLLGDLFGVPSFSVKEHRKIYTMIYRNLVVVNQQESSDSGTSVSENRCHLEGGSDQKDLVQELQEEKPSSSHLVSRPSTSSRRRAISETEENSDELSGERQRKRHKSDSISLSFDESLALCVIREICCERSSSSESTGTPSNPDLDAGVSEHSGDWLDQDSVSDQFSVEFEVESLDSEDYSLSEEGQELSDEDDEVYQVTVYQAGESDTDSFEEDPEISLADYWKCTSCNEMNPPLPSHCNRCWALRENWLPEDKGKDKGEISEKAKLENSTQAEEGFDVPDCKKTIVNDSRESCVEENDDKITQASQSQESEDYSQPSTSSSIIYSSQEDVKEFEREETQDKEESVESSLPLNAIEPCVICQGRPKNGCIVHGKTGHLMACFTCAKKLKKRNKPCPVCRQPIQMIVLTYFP
row,SMILES,inhibition
1,CCOC(=O)C1c2[nH]c3ccccc3c2CCN1Cc1ccccc1 (centres undefined),inactive
2,CC(C)(C)OC(=O)N1CCc2c(n(C(=O)OC(C)(C)C)c3ccccc23)C1CCO (centres undefined),inactive
3,CN1C(=O)C(Cc2nccc3c2[nH]c2ccccc23)C(=O)N(C)C1=O,inactive
4,COC(OC)C1c2[nH]c3ccccc3c2CCN1Cc1ccccc1 (centres undefined),inactive
5,CCOC(=O)C1c2c(c3ccccc3n2C(=O)OC(C)(C)C)CCN1C(=O)OC (centres undefined),inactive
6,CN1C(=O)C(c2nccc3c2[nH]c2ccccc23)C(=O)N(C)C1=O,inactive

# Tested on: E3 ubiquitin-protein ligase Mdm2 (Homo sapiens), Q00987 [C464A]
# Assay: Inhibition of Mdm2 C464A mutant at 20 ug/mL after 2 hrs by cell-based luciferase assay
# Settings: not given
# Sequence of E3 ubiquitin-protein ligase Mdm2 (Homo sapiens), Q00987 [C464A] (Q00987 whole entry C464A): as the sequence (Q00987 whole entry, looked up) above, with C464A counted along it
row,SMILES,inhibition
1,CCOC(=O)C1c2[nH]c3ccccc3c2CCN1Cc1ccccc1 (centres undefined),inactive
2,CC(C)(C)OC(=O)N1CCc2c(n(C(=O)OC(C)(C)C)c3ccccc23)C1CCO (centres undefined),inactive
3,CN1C(=O)C(Cc2nccc3c2[nH]c2ccccc23)C(=O)N(C)C1=O,inactive
4,COC(OC)C1c2[nH]c3ccccc3c2CCN1Cc1ccccc1 (centres undefined),inactive
5,CCOC(=O)C1c2c(c3ccccc3n2C(=O)OC(C)(C)C)CCN1C(=O)OC (centres undefined),inactive
6,CN1C(=O)C(c2nccc3c2[nH]c2ccccc23)C(=O)N(C)C1=O,inactive

# Tested on: HT-1080
# Assay: Cytotoxicity against human HT1080 cells after 48 hrs by alamar blue assay
# Format: functional
# Settings: HT-1080, 48 h, read-out: LC50 (the source's name)
row,SMILES,CC50
1,COC(OC)C1c2[nH]c3ccccc3c2CCN1Cc1ccccc1 (centres undefined),59.5 µM

# Tested on: RKO
# Assay: Cytotoxicity against human RKO cells after 48 hrs by alamar blue assay
# Format: functional
# Settings: read-out: LC50 (the source's name)
row,SMILES,CC50
1,CC(C)(C)OC(=O)N1CCc2c(n(C(=O)OC(C)(C)C)c3ccccc23)C1CCO (centres undefined),49.7 µM
2,COC(OC)C1c2[nH]c3ccccc3c2CCN1Cc1ccccc1 (centres undefined),59.5 µM

# Tested on: MCF7
# Assay: Cytotoxicity against human MCF7 cells after 48 hrs by alamar blue assay
# Format: functional
# Settings: MCF7, 48 h, read-out: LC50 (the source's name)
row,SMILES,CC50
1,COC(OC)C1c2[nH]c3ccccc3c2CCN1Cc1ccccc1 (centres undefined),59.5 µM

# Tested on: U2OS
# Assay: Cytotoxicity against human U2OS cells after 48 hrs by alamar blue assay
# Format: functional
# Settings: read-out: LC50 (the source's name)
row,SMILES,CC50
1,CC(C)(C)OC(=O)N1CCc2c(n(C(=O)OC(C)(C)C)c3ccccc23)C1CCO (centres undefined),49.7 µM
2,COC(OC)C1c2[nH]c3ccccc3c2CCN1Cc1ccccc1 (centres undefined),59.5 µM

# Tested on: HT-1080
# Assay: Cytotoxicity against human HT1080 cells at 20 ug/mL after 48 hrs by alamar blue assay
# Format: functional, cell-based
# Settings: not given
# In short: (§1)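 Each cell line exposed for 48 h to a 2-fold, 12-point dilution series beginning at 20 µg/mL. Viability by Alamar blue; LC50 derived from the curves.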
row,SMILES,Activity
1,CCOC(=O)C1c2[nH]c3ccccc3c2CCN1Cc1ccccc1 (centres undefined),inactive
2,CC(C)(C)OC(=O)N1CCc2c(n(C(=O)OC(C)(C)C)c3ccccc23)C1CCO (centres undefined),inactive
3,CN1C(=O)C(Cc2nccc3c2[nH]c2ccccc23)C(=O)N(C)C1=O,inactive
4,CCOC(=O)C1c2c(c3ccccc3n2C(=O)OC(C)(C)C)CCN1C(=O)OC (centres undefined),inactive
5,CN1C(=O)C(c2nccc3c2[nH]c2ccccc23)C(=O)N(C)C1=O,inactive

# Tested on: RKO
# Assay: Cytotoxicity against human RKO cells at 20 ug/mL after 48 hrs by alamar blue assay
# Format: functional, cell-based
# Settings: not given
# In short: as §1
row,SMILES,Activity
1,CCOC(=O)C1c2[nH]c3ccccc3c2CCN1Cc1ccccc1 (centres undefined),inactive
2,CN1C(=O)C(Cc2nccc3c2[nH]c2ccccc23)C(=O)N(C)C1=O,inactive
3,CCOC(=O)C1c2c(c3ccccc3n2C(=O)OC(C)(C)C)CCN1C(=O)OC (centres undefined),inactive
4,CN1C(=O)C(c2nccc3c2[nH]c2ccccc23)C(=O)N(C)C1=O,inactive

# Tested on: MCF7
# Assay: Cytotoxicity against human MCF7 cells at 20 ug/mL after 48 hrs by alamar blue assay
# Format: functional, cell-based
# Settings: not given
# In short: as §1
row,SMILES,Activity
1,CCOC(=O)C1c2[nH]c3ccccc3c2CCN1Cc1ccccc1 (centres undefined),inactive
2,CC(C)(C)OC(=O)N1CCc2c(n(C(=O)OC(C)(C)C)c3ccccc23)C1CCO (centres undefined),inactive
3,CN1C(=O)C(Cc2nccc3c2[nH]c2ccccc23)C(=O)N(C)C1=O,inactive
4,CCOC(=O)C1c2c(c3ccccc3n2C(=O)OC(C)(C)C)CCN1C(=O)OC (centres undefined),inactive
5,CN1C(=O)C(c2nccc3c2[nH]c2ccccc23)C(=O)N(C)C1=O,inactive

# Tested on: U2OS
# Assay: Cytotoxicity against human U2OS cells at 20 ug/mL after 48 hrs by alamar blue assay
# Format: functional, cell-based
# Settings: not given
row,SMILES,Activity
1,CCOC(=O)C1c2[nH]c3ccccc3c2CCN1Cc1ccccc1 (centres undefined),inactive
2,CN1C(=O)C(Cc2nccc3c2[nH]c2ccccc23)C(=O)N(C)C1=O,inactive
3,CCOC(=O)C1c2c(c3ccccc3n2C(=O)OC(C)(C)C)CCN1C(=O)OC (centres undefined),inactive
4,CN1C(=O)C(c2nccc3c2[nH]c2ccccc23)C(=O)N(C)C1=O,inactive

# Tested on: HT1299
# Assay: Cytotoxicity against human HT1299 cells at 20 ug/mL after 48 hrs by alamar blue assay
# Format: functional, cell-based
# Settings: not given
# In short: as §1
row,SMILES,Activity
1,CCOC(=O)C1c2[nH]c3ccccc3c2CCN1Cc1ccccc1 (centres undefined),inactive
2,CC(C)(C)OC(=O)N1CCc2c(n(C(=O)OC(C)(C)C)c3ccccc23)C1CCO (centres undefined),inactive
3,CN1C(=O)C(Cc2nccc3c2[nH]c2ccccc23)C(=O)N(C)C1=O,inactive
4,COC(OC)C1c2[nH]c3ccccc3c2CCN1Cc1ccccc1 (centres undefined),inactive
5,CCOC(=O)C1c2c(c3ccccc3n2C(=O)OC(C)(C)C)CCN1C(=O)OC (centres undefined),inactive
6,CN1C(=O)C(c2nccc3c2[nH]c2ccccc23)C(=O)N(C)C1=O,inactive

# Tested on: BJeH
# Assay: Cytotoxicity against human BJeH cells expressing wild type RAS at 20 ug/mL after 48 hrs by alamar blue assay
# Format: functional, cell-based
# Settings: not given
row,SMILES,Activity
1,CCOC(=O)C1c2[nH]c3ccccc3c2CCN1Cc1ccccc1 (centres undefined),inactive
2,CC(C)(C)OC(=O)N1CCc2c(n(C(=O)OC(C)(C)C)c3ccccc23)C1CCO (centres undefined),inactive
3,CN1C(=O)C(Cc2nccc3c2[nH]c2ccccc23)C(=O)N(C)C1=O,inactive
4,COC(OC)C1c2[nH]c3ccccc3c2CCN1Cc1ccccc1 (centres undefined),inactive
5,CCOC(=O)C1c2c(c3ccccc3n2C(=O)OC(C)(C)C)CCN1C(=O)OC (centres undefined),inactive
6,CN1C(=O)C(c2nccc3c2[nH]c2ccccc23)C(=O)N(C)C1=O,inactive

# Tested on: BJeLR
# Assay: Cytotoxicity against human BJeLR cells expressing RAS G12V mutant at 20 ug/mL after 48 hrs by alamar blue assay
# Format: functional, cell-based
# Settings: not given
row,SMILES,Activity
1,CCOC(=O)C1c2[nH]c3ccccc3c2CCN1Cc1ccccc1 (centres undefined),inactive
2,CC(C)(C)OC(=O)N1CCc2c(n(C(=O)OC(C)(C)C)c3ccccc23)C1CCO (centres undefined),inactive
3,CN1C(=O)C(Cc2nccc3c2[nH]c2ccccc23)C(=O)N(C)C1=O,inactive
4,COC(OC)C1c2[nH]c3ccccc3c2CCN1Cc1ccccc1 (centres undefined),inactive
5,CCOC(=O)C1c2c(c3ccccc3n2C(=O)OC(C)(C)C)CCN1C(=O)OC (centres undefined),inactive
6,CN1C(=O)C(c2nccc3c2[nH]c2ccccc23)C(=O)N(C)C1=O,inactive
